Bioassay records (PubChem)
T cruzi growth-1: inhibitors of T. cruzi proliferation | T. cruzi beta-gal in NIH3T3, GalScreen luminescence, 90 h | inhibition, % at 8.34 µM | 77,000 compounds, 5.9% hits | AID 624255;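 active = mean inhibition above about 93%, with at least 55% of replicates each passing it, limit read from the data, passing the limit was not always enough; inconclusive = only one of those two conditions holds; inactive = neither condition holds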
KDM4C inh: blocks human GASC-1 (KDM4C) demethylase activity; inhibition, % at 12.5 µM; GST-KDM4C 2-372, H3K9me3 peptide, LANCE TR-FRET; 96,000 compounds, 0.15% hits;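 active = mean replicate inhibition above about 25%, with at least 55% of replicates also reaching it, limit read from the data, passing the limit was not always enough; inconclusive = only one of those two conditions met; inactive = neither condition met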
Target sequence (Q9H3R0 2-372 limits assumed): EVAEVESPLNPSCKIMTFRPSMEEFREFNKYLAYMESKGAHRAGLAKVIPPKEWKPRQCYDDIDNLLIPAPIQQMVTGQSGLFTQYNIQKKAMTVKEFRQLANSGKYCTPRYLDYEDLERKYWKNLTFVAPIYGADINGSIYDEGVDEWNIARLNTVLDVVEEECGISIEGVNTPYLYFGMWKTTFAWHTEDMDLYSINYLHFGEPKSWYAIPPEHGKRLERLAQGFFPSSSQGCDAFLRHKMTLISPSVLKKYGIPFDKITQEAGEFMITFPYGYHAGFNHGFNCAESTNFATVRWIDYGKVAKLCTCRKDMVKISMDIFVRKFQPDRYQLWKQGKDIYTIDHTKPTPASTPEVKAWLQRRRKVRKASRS
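Test system: N-terminal GST-fused human GASC-1 (KDM4C) fragment, residues 2-372; quantity: GASC-1 enzyme at 10 nM final in reaction; dosing: single dose; schedule: 30 min demethylation and 1 h detection at room temperature; signal: LANCE TR-FRET, excitation 340 nm, emissions 618 and 671 nm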
IDH1 R132H inh: inhibitors of human IDH1 R132H; O75874; IDH1 R132H reductase, diaphorase/resazurin fluorescence, 60 min; inhibition, % at 10 µM; 70,000 compounds, 0.18% hits; AID 624101; in the data active = inhibition above about 34%; inconclusive = no clear call, values can overlap the other calls; inactive = below about 11%
Target sequence (O75874 whole entry R132H): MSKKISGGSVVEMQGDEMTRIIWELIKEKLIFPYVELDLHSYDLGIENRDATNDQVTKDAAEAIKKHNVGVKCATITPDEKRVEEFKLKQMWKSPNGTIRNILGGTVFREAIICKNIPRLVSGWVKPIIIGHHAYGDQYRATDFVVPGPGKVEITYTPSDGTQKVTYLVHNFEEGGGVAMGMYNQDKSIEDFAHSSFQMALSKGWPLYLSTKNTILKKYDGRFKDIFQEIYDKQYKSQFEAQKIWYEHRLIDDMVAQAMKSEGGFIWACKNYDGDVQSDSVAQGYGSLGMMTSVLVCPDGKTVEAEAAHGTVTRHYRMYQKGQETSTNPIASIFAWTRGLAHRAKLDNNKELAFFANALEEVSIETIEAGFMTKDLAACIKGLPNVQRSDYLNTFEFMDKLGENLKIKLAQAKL
T cruzi growth-2: inhibitors of T. cruzi proliferation; inhibition, % at 8.35 µM; 5,600 compounds, 72% hits; shares compounds with T cruzi growth-1; T. cruzi beta-gal in NIH3T3, GalScreen luminescence, 90 h;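 active = mean replicate inhibition above about 95% and at least 55% of replicates individually reaching it, limit read from the data; inconclusive = only one of the two criteria is met; inactive = neither criterion is met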
T cruzi growth-3: blocks T. cruzi growth in NIH3T3 host cells. AID 651740. T. cruzi beta-gal in NIH3T3, GalScreen luminescence, 90 h. inhibition, % at 2.09 µM. shares compounds with T cruzi growth-1. 5,600 compounds, 21% hits;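 active = mean inhibition above about 95%, with at least 55% of replicates also reaching it, limit read from the data; inconclusive = meets just one of the two conditions; inactive = meets neither condition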
3T3 cytotox: cytotoxicity in mouse NIH/3T3 fibroblasts; shares compounds with T cruzi growth-1; 5,600 compounds, 14% hits; cytotoxicity (signal decrease), % at 8.35 µM; NIH/3T3 viability, CellTiter-Glo ATP luminescence, 90 h;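 active = mean signal decrease across replicates above about 35% based on untreated-well scatter, with enough replicates individually passing, limit read from the data; inconclusive = no rule stated though some were filed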
NIH3T3 tox 2: NIH/3T3 (mouse) viability loss. 5,600 compounds, 56% hits. shares compounds with T cruzi growth-1. inhibition, % at 24.9 µM. NIH/3T3 viability, CellTiter-Glo ATP luminescence, 90 h;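 active = mean loss of cell viability signal at or above a set limit, and enough replicates individually reaching it; inconclusive = meets only the mean limit or only the replicate share; inactive = meets neither condition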
Each line names hits and unclear results; the compound was inactive in the other large screens (follow-up assays come after a bar, where shown). Many of the other results were omitted from the sample, so hits are more common in it than they were.

CN1C(=O)c2cc(NC(=O)c3ccc(Cl)cc3)ccc2OC[C@H]2O[C@H](CC(=O)NCc3cccc(F)c3)CC[C@H]21	T cruzi growth-1 100.8 (no result: IDH1 R132H inh) | T cruzi growth-2 inactive | T cruzi growth-3 inactive | 3T3 cytotox inactive | NIH3T3 tox 2 inactive
C[C@@H]1CN([C@@H](C)CO)C(=O)c2cc(NS(=O)(=O)c3ccc(F)cc3)ccc2O[C@@H](C)CCCCO[C@H]1CN(C)Cc1ccc2c(c1)OCO2	none
COc1ccccc1-c1ccc([C@H]2[C@H](CO)N3CCCCN(Cc4ccncc4)C[C@@H]23)cc1	none (no result: IDH1 R132H inh)
C[C@H](CO)N1C[C@H](C)[C@@H](CN(C)CC2CCCCC2)OCCCC[C@H](C)Oc2ccc(N(C)C)cc2C1=O	T cruzi growth-1 99 | T cruzi growth-2 110 | T cruzi growth-3 inactive | 3T3 cytotox inactive | NIH3T3 tox 2 inactive
N#Cc1ccccc1NC(=O)CCSc1nc(-c2ccccc2)c2cc(Cl)ccc2n1	none (no result: T cruzi growth-1, KDM4C inh)
CCOc1ccc2ccccc2c1C(=O)NCc1ccco1	none (no result: T cruzi growth-1, KDM4C inh)
CCN1[C@@H]2Cn3c(ccc(/C=C/c4ccccc4)c3=O)[C@H]1[C@@H](C(=O)N1CCOCC1)[C@@H]2CO	none (no result: IDH1 R132H inh)
CN1C(=O)c2cc(NC(=O)c3ccccc3)ccc2OC[C@@H]2O[C@H](CC(=O)NC3CCCC3)CC[C@H]21	none (no result: IDH1 R132H inh)
COC(=O)c1noc(C)c1C(=O)/C=C/N(C)C	none (no result: T cruzi growth-1, KDM4C inh)
COc1ccccc1N(CC(=O)N1CCN(C)CC1)S(C)(=O)=O	none (no result: T cruzi growth-1, KDM4C inh)
CCc1csc(N2[C@H](C#N)[C@H](c3ccc(C4=CCCC4)cc3)[C@H]2CO)n1	T cruzi growth-1 102.5 (no result: IDH1 R132H inh) | T cruzi growth-2 103.3 | T cruzi growth-3 inactive | 3T3 cytotox inactive | NIH3T3 tox 2 inactive
C[C@H]1CCCCO[C@@H](CN(C)C(=O)Nc2ccccc2)[C@@H](C)CN([C@@H](C)CO)C(=O)c2cc(NC(=O)Nc3ccccc3)ccc2O1	T cruzi growth-1 inconclusive | T cruzi growth-2 110 | T cruzi growth-3 inactive | 3T3 cytotox inactive | NIH3T3 tox 2 inactive
CN1c2ccc(-c3ccccc3F)cc2[C@H]2[C@H](CCN2S(=O)(=O)c2ccccc2F)[C@@H]1CO	none (no result: IDH1 R132H inh)
Cc1ccc(S(=O)(=O)Nc2ccc3c(c2)C(=O)N([C@H](C)CO)C[C@H](C)[C@@H](CN(C)C(=O)Nc2ccc(C(F)(F)F)cc2)OCCCC[C@@H](C)O3)cc1	T cruzi growth-1 101 | T cruzi growth-2 105 | T cruzi growth-3 inactive | 3T3 cytotox inactive | NIH3T3 tox 2 inactive
Cc1noc(C)c1S(=O)(=O)Nc1ccc2c(c1)C(=O)N([C@@H](C)CO)C[C@@H](C)[C@@H](CN(C)Cc1ccc(C(F)(F)F)cc1)OCCCC[C@H](C)O2	T cruzi growth-1 103 | T cruzi growth-2 inactive | T cruzi growth-3 110 | 3T3 cytotox inactive | NIH3T3 tox 2 60
N#C[C@@H]1[C@H](c2ccc(C3=CCCC3)cc2)[C@H](CO)N1C(=O)C1CC1	none (no result: IDH1 R132H inh)
COc1cc(NC(=O)C(C)Oc2ccc(Cl)cc2C)c(C(=O)O)cc1OC (stereo unspecified)	none (no result: T cruzi growth-1, KDM4C inh)
CC(C)COC(=O)N(C)C[C@H]1OCc2cnnn2CCCC(=O)N([C@@H](C)CO)C[C@H]1C	none (no result: KDM4C inh)
COC(=O)c1ccccc1NC(=O)CN(c1ccc(F)cc1)S(C)(=O)=O	none (no result: T cruzi growth-1, KDM4C inh)
Cc1ccc(N(CC(N)=O)S(=O)(=O)c2ccc(F)cc2)cc1	none (no result: T cruzi growth-1, KDM4C inh)
C[C@@H]1CN([C@H](C)CO)C(=O)c2cc(C#CC3CCCC3)cnc2O[C@H]1CN(C)S(=O)(=O)c1cccc(F)c1	T cruzi growth-1 inconclusive (no result: IDH1 R132H inh) | T cruzi growth-2 104 | T cruzi growth-3 inactive | 3T3 cytotox inactive | NIH3T3 tox 2 77
COc1ccc(S(=O)(=O)Nc2ccc3c(c2)C(=O)N([C@H](C)CO)C[C@@H](C)[C@H](CN(C)Cc2ccc4c(c2)OCO4)OCCCC[C@H](C)O3)cc1	T cruzi growth-1 inconclusive | T cruzi growth-2 108.4 | T cruzi growth-3 inactive | 3T3 cytotox inactive | NIH3T3 tox 2 105.0
CC(C)NC(=O)Nc1ccc2c(c1)C(=O)N([C@@H](C)CO)C[C@@H](C)[C@@H](CN(C)C(=O)Nc1ccccc1)OCCCC[C@H](C)O2	none
C[C@H](CO)N1C[C@H](C)[C@H](CN(C)Cc2ccccc2)Oc2cc(C3=CCCC3)ccc2S1(=O)=O	T cruzi growth-1 108 | T cruzi growth-2 108 | T cruzi growth-3 inactive | 3T3 cytotox inactive | NIH3T3 tox 2 105
N#C[C@H]1[C@@H](c2ccc(-c3ccccc3)cc2)[C@H](CO)N1C(=O)Cc1ccccc1	T cruzi growth-1 104 (no result: IDH1 R132H inh) | T cruzi growth-2 110 | T cruzi growth-3 inactive | 3T3 cytotox inactive | NIH3T3 tox 2 31
C[C@@H]1CN([C@@H](C)CO)S(=O)(=O)c2ccc(C3=CCCC3)cc2O[C@@H]1CN(C)Cc1ccccc1	T cruzi growth-1 107 | T cruzi growth-2 inconclusive | T cruzi growth-3 inactive | 3T3 cytotox inactive | NIH3T3 tox 2 106
C[C@@H]1CN([C@H](C)CO)C(=O)c2cc(-c3cccnc3)cnc2O[C@H]1CN(C)Cc1ccc(Oc2ccccc2)cc1	none
COc1ccccc1CNc1cc(-c2nn3c(C)nnc3s2)ccc1C	none (no result: T cruzi growth-1, KDM4C inh)
Cc1ccc(SCCC(=O)N2CCN(c3ncc(C(F)(F)F)cc3Cl)CC2)cc1	none (no result: T cruzi growth-1, KDM4C inh)
CN1C(=O)c2cc(NC(=O)c3ccc(Cl)cc3)ccc2OC[C@@H]2O[C@@H](CC(=O)NCc3cccc(F)c3)CC[C@@H]21	T cruzi growth-1 103.4 (no result: IDH1 R132H inh) | T cruzi growth-2 103.5 | T cruzi growth-3 inactive | 3T3 cytotox inactive | NIH3T3 tox 2 60.9
C[C@H]1CN([C@@H](C)CO)S(=O)(=O)c2ccc(C#Cc3ccccc3)cc2O[C@H]1CN(C)C(=O)Nc1ccc2c(c1)OCO2	T cruzi growth-1 132 | T cruzi growth-2 99 | T cruzi growth-3 inactive | 3T3 cytotox inactive | NIH3T3 tox 2 inactive
COc1c(S(=O)(=O)N2CCCN(S(=O)(=O)c3ccc(Cl)c(Cl)c3OC)CC2)ccc(Cl)c1Cl	none (no result: T cruzi growth-1, KDM4C inh)
N#C[C@H]1[C@H](c2ccc(C#Cc3ccc(F)cc3)cc2)[C@H](CO)N1C(=O)Cc1ccncc1	T cruzi growth-1 inconclusive (no result: IDH1 R132H inh) | T cruzi growth-2 inactive | T cruzi growth-3 inactive | 3T3 cytotox inactive | NIH3T3 tox 2 inconclusive
COc1ccc(-c2ccccc2[C@H]2[C@@H](C#N)N(C(=O)NC3CCCC3)[C@H]2CO)cc1	none (no result: T cruzi growth-1, IDH1 R132H inh)
